From paper PMC3049920 (Journal of immunology (Baltimore, Md. : 1950), 2010)

Experiments:
[1] = test system: IFNγ+ cells in human peripheral blood; experiment: Induction of IFNγ+ cells in human peripheral blood in vitro; format: cell-based; conditions: 20 µg/ml
In short: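 Whole heparinized blood (0.1 ml) from healthy volunteers was incubated with test agent at 37°C for 4 h. RBCs were lysed with hypotonic buffer (10 mM Tris pH 7.4, 10 mM NaCl), and the WBC pellet was washed and resuspended in RPMI 1640/10% FCS. IFNγ+ cells were quantified by human IFNγ ELISPOT (16 h culture). Values are mean ± SD of duplicates.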

B16 melanoma tumors = B16 melanoma tumors in C57BL/6 mice; format: in vivo, mouse; conditions: 12 mg, daily, 5 d/wk, s.c.
[2] = test system: IFNγ+ cells in mouse splenocytes; experiment: Induction of IFNγ+ cells in mouse splenocytes in vitro; format: cell-based; conditions: optimal dose 20 µg/ml
In short: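 Splenocytes came from female 129 mice, 3–5 weeks old. They were cultured 16 h in RPMI 1640/10% FCS with or without test agent in plates coated with anti-mouse IFNγ antibody. IFNγ+ cells were detected in situ by ELISPOT and counted with an automated reader. Values are mean ± SD of duplicates.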

[3] = test system: cellular phospho-tyrosine proteins in Jurkat cells; experiment: Profile of cellular phospho-tyrosine proteins in Jurkat cells; format: cell-based, human; conditions: 10 min

Compound	induction of IFNγ+ cells [1]	response of B16 tumors (B16 melanoma tumors)	maximal increase of IFNγ+ cells [2]	effect on profile of cellular phospho-tyrosine proteins [3]
O.O.O.O.O.O.O.O.O.O=C([O-])[C@@H]1[O][Sb](=[O])([O][Sb]2(=[O])[O][C@H]([C@H](O)CO)[C@H](O)[C@H](C(=O)[O-])[O]2)[O][C@H]([C@H](O)CO)[C@@H]1O.[Na+].[Na+].[Na+] (stereo partly shown) [SSG, sodium stibogluconate]	~ 2 fold	not responsive	~ 3 fold	
pervanadate [pervanadate (PV)]				marked increases of multiple phosphotyrosine proteins
